Shown are actives, neighbours in structure and some others; about 2.2% of the full set was active somewhere.
APP 5'UTR act: activators of APP 5'UTR luciferase reporter, primary screen, SH-SY5Y cells; SH-SY5Y APP 5'UTR luciferase reporter, luminescence; zero percent = DMSO vehicle wells; activation, % at 2 µM; hit rate 1% among 190,000; AID 1276, 2008;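 active means activation above a set limit, based on mean plus 3 SD of controls, cut at about 140% in these data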
FLuc act counter: FLuc activators, initial screening, artefact control for FLuc-dependent activation tests, biochemical, ATPlite luminescence; ATPlite luciferase biochemical, 10 min; 0 = ATP-free wells, 1 = DMSO control; 200,000 tested, under 10 active; activation factor at 10 µM;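 active means luciferase activation factor, scaled between plate controls, of at least 2 with compound at 10 µM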
Target sequence (P08659 whole entry, looked up): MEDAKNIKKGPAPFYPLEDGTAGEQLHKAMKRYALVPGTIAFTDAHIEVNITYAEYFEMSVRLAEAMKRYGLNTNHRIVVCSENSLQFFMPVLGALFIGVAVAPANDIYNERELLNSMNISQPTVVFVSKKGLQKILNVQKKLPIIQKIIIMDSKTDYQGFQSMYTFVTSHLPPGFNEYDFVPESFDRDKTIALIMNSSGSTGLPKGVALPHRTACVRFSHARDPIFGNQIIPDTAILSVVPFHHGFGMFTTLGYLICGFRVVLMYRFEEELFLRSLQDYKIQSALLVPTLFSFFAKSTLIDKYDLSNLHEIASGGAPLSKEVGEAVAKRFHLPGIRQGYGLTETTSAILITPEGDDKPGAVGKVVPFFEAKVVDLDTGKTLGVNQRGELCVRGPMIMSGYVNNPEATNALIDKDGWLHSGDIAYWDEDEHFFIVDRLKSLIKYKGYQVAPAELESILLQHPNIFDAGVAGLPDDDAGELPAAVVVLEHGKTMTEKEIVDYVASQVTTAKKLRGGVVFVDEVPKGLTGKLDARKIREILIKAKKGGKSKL
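Material: luciferase plus luciferin reagent, cell-free. Medium: PBS buffer for ATP. Also added: ATP substrate, dispensed from a 10.24 µM working solution in PBS. Doses: test compounds dosed from 2 mM stocks in 100% DMSO. Incubation: 10 min post-reagent at room temperature. Technique: light output (luminescence). Read-out basis: luminescence gain marking luciferase activators.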
FLuc inhib CS: firefly luciferase enzyme inhibitors, primary screen, artefact control for luciferase-based inhibitor screens, biochemical, luminescence, ATPLite; AID 1006, 2008; hit rate 1.5% among 200,000; inhibition, % at 10 µM; Luciferin 4-monooxygenase (Photinus pyralis), P08659; 10 min;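 active means inhibition above about 50% when tested at 10 µM, limit read from the data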
TRAIL sens C8: viability loss with TRAIL in NB7+C8 cells, primary screen, TRAIL sensitizer project, cell-based, ATPlite luminescence; inhibition (viability loss, TRAIL sensitization), % at 10 µM; AID 624354, 2012; hit rate 1% among 360,000;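 active means compounds causing at least 50% loss of cell viability in the single-dose screen, relative to plate controls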
NF-kB neuron act: activators of NF-kB expression in neurons, primary screen, cell-based, HTS. human neuronal cells, NF-kB reporter expression; stronger effect = higher value. fold change at 12.5 µM. hit rate 1.6% among 190,000. AID 1239, 2008; in the data active means fold change above about 3.3
PPC-1+TRAIL kill: compounds killing PPC-1 cancer cells with TRAIL present, primary screen, TRAIL potentiator project, ATPLite luminescence, uHTS | PPC-1 cells + TRAIL, ATPLite viability luminescence | cell killing (% activity), % at 4 µM or 5 µM | hit rate 0.41% among 220,000 | AID 1443, 2008;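 active means cell killing above 50% in the first pass at 4 µM, then a duplicate retest at 5 µM averaging 50% or more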;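 further: plate controls were cells with TRAIL plus DMSO for no effect and medium-only wells lacking cells for full effect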
The depositor's hits bear a star; · = no result given.

SMILES | APP 5'UTR act | FLuc act counter | FLuc inhib CS | TRAIL sens C8 | NF-kB neuron act | PPC-1+TRAIL kill
Cc1cc(C(=O)Cn2nc(C(=O)O)c3ccccc3c2=O)c(C)n1-c1ccc(F)cc1 | -3 | 0.2 | 76* | 33 | 0.87 | 57*
Cc1cnc(NC(=O)c2ccc3c(c2)OCCO3)s1 | · | · | · | 94* | · | ·
Cc1c(Cl)cccc1Nc1nc(N)nc(CSc2ncccn2)n1 | 11 | 1 | -4 | 91* | 1.8 | -10
O=C(Nc1ccc(N2CCCCC2)cc1)c1ccc2ccccc2n1 | 85 | 0.5 | 54* | 42 | 2.5 | 45
CC(C)(C)SCCNC(=O)c1ccccc1 | · | 1 | 0 | -6 | 1.8 | -1
COC(=O)[C@@]12C[C@@H](CC(=O)N3CCCC3)C(=O)N(Cc3ccco3)C1=CCC(C)(C)C2 | · | · | · | -4 | · | ·
O=C(Nc1cc2ccccc2oc1=O)c1ccccc1 | 131 | 0.3 | 67* | 55* | 2.3 | 48
Cn1sc(NC(=O)c2ccc(Cl)cc2)nc1=O | 20 | 0.2 | 78* | 50* | 2.4 | 25
COCCn1c(C)cc(C(=O)CSc2nc3ccccc3s2)c1C | 204* | 0.5 | 46 | 25 | 0.68 | 36
COc1ccc(NC(=O)c2cc(C3CCCCN3C(=O)c3cccs3)on2)c(C)c1 (centres undefined) | · | · | · | 6 | · | ·
COc1ccccc1S(=O)(=O)N[C@@H]1CC[C@@H](CCn2cc(C3CC3)nn2)O[C@@H]1CO | · | · | · | -2 | · | ·
CN(C)c1ccc(C=c2c3cc(O)ccc3n3c2cc(-c2ccccc2)[n+]3C)cc1 | · | · | · | 51* | · | ·
O=c1[nH][nH]c2c1C(c1ccc(Cl)c(Cl)c1)OC(CCc1ccccc1)C2 (centres undefined) | · | · | · | -20 | · | ·
CC1(C(=O)NS(=O)(=O)c2ccc3c(c2)CCO3)CCN1C(=O)C1(c2ccc(Cl)cc2)CCC1 (centres undefined) | · | · | · | 7 | · | ·
CCOC(=O)c1cnc2c(-c3ccccc3)c(C)nn2c1N | -6 | 0.9 | 14 | 4 | 1.4 | 8
C=C(C)c1nc(Oc2ccccc2)nc(Oc2ccccc2)n1 | · | · | · | 55* | · | ·
C=CCC(NC(=O)N(C)C)(C(=O)OC)C(C)O (centres undefined) | · | · | · | -12 | · | ·
CCCC(=O)Nc1ccc2c(c1)C(=O)N(C)C[C@@H](OC)[C@H](C)CN(Cc1ccc(-c3ccccn3)cc1)[C@@H](C)CO2 | · | · | · | -1 | · | ·
O=C(O)c1cccc(CN2C(=O)SC(Nc3cccc4ccccc34)C2=O)c1 (centres undefined) | 38 | 0.4 | 58* | -1 | 1 | 6
O=C(N/N=C/c1ccccc1O)c1cccc(C(F)(F)F)c1 | -54 | 1 | -2 | 21 | 1.4 | 52*
Cc1ccc(CNC(=O)C2(C)CCN2C(=O)Cc2ccc(-c3ccccc3)cc2)cc1 (centres undefined) | · | · | · | 8 | · | ·
CCN(CC)c1ccc(/C=C2\C(=O)c3ccc(C(=O)O)cc3C2=O)cc1 | 9 | 0.1 | 92* | 1 | 1.1 | 15
Cc1ccc(/C(N)=N/OC(=O)/C=C/c2ccccc2)cc1 | 7 | 1 | 1 | 37 | 2.3 | 29
Cc1nc(NC(=O)c2cc3ccccc3o2)sc1C | · | · | · | 54* | · | ·
COC(=O)c1cccc(OCCCN2CCC(C(O)(c3ccccc3)c3ccccc3)CC2)c1 | · | · | · | 15 | · | ·
SMILES | APP 5'UTR act | FLuc act counter | FLuc inhib CS | TRAIL sens C8 | NF-kB neuron act | PPC-1+TRAIL kill
COc1cc(C(=O)Oc2c(OC)cc(C(=S)N3CCOCC3)cc2OC)cc(OC)c1OC | · | · | · | 2 | · | ·
CCOC(=O)c1c2c3c(cccc3n(C)c1=O)C(=O)c1ccccc1-2 | · | · | · | -15 | · | ·
COc1ccc(OCC(=O)N/N=C(\C)c2ccc(-n3ccnc3)cc2)cc1 | · | 0.4 | 57* | -5 | 0.95 | 38
CC1ON=C(c2ccccn2)N(Cc2ccc3c(c2)OCO3)C1=O (centres undefined) | · | · | · | -2 | · | ·
COc1ccc(C(=O)NNC(=S)NC(=O)/C=C/c2cccs2)cc1 | -34 | 0.5 | 49 | 54* | 1.2 | ·
c1ccc(-c2noc(-c3cccnc3)n2)cc1 | 80 | 0.7 | 26 | 26 | 3.4* | 22
O=C1NC[C@H](CCCCN2CCN(Cc3ccccc3)C(=O)C2=O)N(Cc2ccccc2)C1=O | · | · | · | -3 | · | ·
Cc1ccc(NC(=O)Nc2cccc(F)c2)nc1 | · | · | · | 4 | · | ·
Cc1cc(C(=O)NCCC2=CCCCC2)c(C)o1 | 136* | 0.8 | 16 | -12 | 2.3 | -16
CC(=O)c1cnc2c(-c3ccc(Cl)cc3)c(C)nn2c1C | 7 | 1 | 4 | -17 | 1.3 | -3
C/C(CC(=O)Nc1ccc2c(c1)OCCO2)=N\NC(=O)c1ccccn1 | 136* | 1 | 0 | -2 | 1.1 | 20
CS(=O)(=O)N(Cc1ccc(Cl)cc1)c1ccc(C(=O)NCCC2=CCCCC2)cc1 | 4 | 1 | -3 | 8 | 1 | 21
N#Cc1nc(NCC(F)F)nc(Nc2cc(F)cc(F)c2)n1 | · | · | · | 50* | · | ·
Cc1ccc(C)c(C(=O)CN2C(=O)c3ccccc3S2(=O)=O)c1 | -4 | 1 | -2 | 23 | 0.93 | 10
CC(=O)N1CCCC(c2cc(C(=O)Nc3ccccc3)no2)C1 (centres undefined) | · | · | · | 43 | · | ·
COc1cc(C(=O)N2CCCC(c3cc(C(=O)NCc4ccc(F)cc4)no3)C2)cc(OC)c1C (centres undefined) | · | · | · | 4 | · | ·
CC1=C(C(=O)N(C)C)CC(CC(=O)NCCN2CCOCC2)C(=O)N1CCCN1CCCC1=O (centres undefined) | · | · | · | 55* | · | ·
NC(CCc1ccccc1)c1csc(NC(=O)Nc2cccc(C(F)(F)F)c2)n1 (centres undefined) | · | · | · | 39 | · | ·
Cc1cccc(N=C/C(C(=O)C(F)(F)F)=C(\O)c2ccco2)c1 | 128 | 0.8 | 24 | -2 | 4.8* | 11
CCOC(=O)C1=C(C)n2c(s/c(=C/c3cccc([N+](=O)[O-])c3)c2=O)=NC1c1ccc(O)c(OC)c1 (centres undefined) | 2 | 1 | -5 | 4 | 6.8* | 12
O/N=C/c1ccc(OCc2ccccc2)c(Cl)c1 | 117 | 0.6 | 39 | 20 | 5.4* | 16
c1ccc(-c2cn3c(n2)CCC3)cc1 | -14 | 1.1 | -7 | 10 | 1.1 | -12
CCOC(=O)C1(C)CCN1C(=O)c1cncc(Br)c1 (centres undefined) | · | · | · | -5 | · | ·
O=C(c1cc(-c2cccc(O)c2)on1)N1CCCCC1 | 196* | 0.6 | 43 | 23 | 6* | 8
COc1ccc(S(=O)(=O)N(C)C[C@@H]2OCCCC[C@@H](C)Oc3ccc(NS(=O)(=O)c4cccs4)cc3C(=O)N([C@H](C)CO)C[C@@H]2C)cc1 | · | · | · | 1 | · | ·
Cc1cccc(/C(N)=N/OC(=O)c2ccc3c(c2)OCO3)c1 | 192* | 0 | 97* | 34 | 4.3* | 24
Cc1ccc(S(=O)(=O)Nc2ccccc2OC(C(=O)OC(C)(C)C)C(=O)OC(C)(C)C)cc1 | · | · | · | 11 | · | ·

High-throughput results (PubChem BioAssay)
